Results reported in ChEMBL document CHEMBL4266021 (J Nat Prod, 2018).

Key:
[1] = target: T1, Acetylcholinesterase (Homo sapiens, UniProt P22303); assay: Inhibition of human AChE using acetylthiocholine as substrate
[2] = target: T2, Liver carboxylesterase 1 (Homo sapiens, UniProt P23141); assay: Binding affinity to serine residue of human CE1 assessed as adduct formation at 10 uM by mass spectrum analysis
T2 sequence (P23141 whole entry): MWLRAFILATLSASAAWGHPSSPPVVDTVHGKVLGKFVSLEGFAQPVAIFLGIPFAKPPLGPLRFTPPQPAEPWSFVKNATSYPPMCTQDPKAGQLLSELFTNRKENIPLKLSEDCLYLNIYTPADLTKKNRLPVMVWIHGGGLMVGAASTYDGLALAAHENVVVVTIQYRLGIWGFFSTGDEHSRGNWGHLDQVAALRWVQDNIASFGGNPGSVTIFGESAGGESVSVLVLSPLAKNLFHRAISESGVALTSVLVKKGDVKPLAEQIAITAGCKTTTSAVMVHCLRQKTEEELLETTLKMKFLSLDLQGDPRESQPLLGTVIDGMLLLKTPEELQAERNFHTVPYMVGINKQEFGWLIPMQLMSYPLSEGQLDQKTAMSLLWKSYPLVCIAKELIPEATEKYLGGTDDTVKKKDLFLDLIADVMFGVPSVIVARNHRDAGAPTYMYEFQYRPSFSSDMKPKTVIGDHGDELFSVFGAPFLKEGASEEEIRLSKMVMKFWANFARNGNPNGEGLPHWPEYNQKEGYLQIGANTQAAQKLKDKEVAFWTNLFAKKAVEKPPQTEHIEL
Summary of the method: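 hCE1 purified from serum-free medium of baculovirus-infected Spodoptera frugiperda cells, incubated with 10μM inhibitor. Unbound compound removed by dilution and repeated size-exclusion spin chromatography. Intact mass by ESI positive-mode MS (600–2800 m/z) in 3:2 water-acetonitrile with 0.1% formic acid, 2 min acquisition. Spectra deconvoluted, and adduct read as mass shift versus DMSO-treated protein.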

[3] = target: T3, carboxylesterase 1 (CE1) (Homo sapiens, UniProt P23141); assay: Irreversible inhibition of human CE1 assessed as residual activity preincubated with enzyme followed by compound dilution measured after 18 hrs using o-NPA as substrate relative to control; conditions: probe o-NPA, read-out: Activity
T3 sequence (P23141 whole entry): T2 sequence (P23141 whole entry)

[4] = Irreversible inhibition of human intestinal carboxylesterase assessed as residual activity preincubated with enzyme followed by compound dilution measured after 18 hrs using o-NPA as substrate relative to control
Summary of the method: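 Purified recombinant hiCE pre-incubated with inhibitor, then extensively diluted and passed through size-exclusion filtration to remove free compound. Recovered protein assayed for residual esterase activity with o-NPA. Benzil (reversible inhibitor) and DMSO (solvent) served as controls.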

[5] = target: T1, Acetylcholinesterase; assay: Inhibition of human AChE at 10 uM using acetylthiocholine as substrate relative to control
[6] = target: T4, Cholinesterase (Homo sapiens, UniProt P06276); assay: Inhibition of human BuChE at 10 uM using butyrylhiocholine as substrate relative to control
[7] = target: T3, carboxylesterase 1 (CE1); assay: Inhibition of human CE1 expressed in human U373MG cells assessed as reduction in enzyme-mediated oseltamivir hydrolysis at 10 uM preincubated for 10 mins followed by oseltamivir addition measured after 30 mins by UPLC-MS analysis relative to control; type: cell-based; conditions: U373MG cells that express human CE1, probe oseltamivir
Summary of the method: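 U373MG glioblastoma cells expressing hCE1 (~10^6 per well) pretreated 10 min with 10μM inhibitor, then given oseltamivir (20μM final). After 30 min, media harvested, mixed with an equal volume of acetonitrile and centrifuged. Oseltamivir carboxylate quantified by UPLC (C18, water:acetonitrile gradient) with MS detection. Expressed as percent of DMSO-treated cells. Benzil used as positive control; duplicate points.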

[8] = target: T4, Cholinesterase; assay: Inhibition of human BuChE using butyrylhiocholine as substrate
[9] = Inhibition of human intestinal carboxylesterase using o-nitrophenyl acetate as substrate
Summary of the method: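 Recombinant hiCE secreted from baculovirus-infected Spodoptera frugiperda cells and purified from serum-free medium. Activity measured spectrophotometrically with o-nitrophenyl acetate as substrate. Routinely at least 8 inhibitor concentrations tested, and Ki derived.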

[10] = target: T3, carboxylesterase 1 (CE1); assay: Inhibition of human CE1 expressed in human U373MG cells assessed as reduction in enzyme-mediated oseltamivir hydrolysis by measuring oseltamivir carboxylate level at 10 uM preincubated for 10 mins followed by oseltamivir addition measured after 30 mins by UPLC-MS analysis relative to control; type: cell-based; design: scale not given: the % may be the effect or the level left; conditions: U373MG cells that express human CE1, probe oseltamivir, read-out: Activity
Summary of the method: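 U373MG glioblastoma cells engineered to express hCE1 (~10^6 per well) were pre-incubated 10 min with 10μM inhibitor, then oseltamivir was added (20μM final) for 30 min. Media were harvested, mixed with an equal volume of acetonitrile and centrifuged. Oseltamivir carboxylate was measured by UPLC (C18, water:acetonitrile gradient) with MS detection, as percent of DMSO-treated cells. Benzil was the positive control; duplicate points.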

[11] = target: T2, Liver carboxylesterase 1; assay: Inhibition of human CE1 using o-NPA as substrate
Summary of the method: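 Recombinant human CE1 was purified from serum-free media of baculovirus-infected Spodoptera frugiperda cells secreting the enzyme. Activity was read spectrophotometrically with o-nitrophenyl acetate as substrate. At least 8 inhibitor concentrations were used and Ki was derived from them.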

T4 sequence (P06276 whole entry): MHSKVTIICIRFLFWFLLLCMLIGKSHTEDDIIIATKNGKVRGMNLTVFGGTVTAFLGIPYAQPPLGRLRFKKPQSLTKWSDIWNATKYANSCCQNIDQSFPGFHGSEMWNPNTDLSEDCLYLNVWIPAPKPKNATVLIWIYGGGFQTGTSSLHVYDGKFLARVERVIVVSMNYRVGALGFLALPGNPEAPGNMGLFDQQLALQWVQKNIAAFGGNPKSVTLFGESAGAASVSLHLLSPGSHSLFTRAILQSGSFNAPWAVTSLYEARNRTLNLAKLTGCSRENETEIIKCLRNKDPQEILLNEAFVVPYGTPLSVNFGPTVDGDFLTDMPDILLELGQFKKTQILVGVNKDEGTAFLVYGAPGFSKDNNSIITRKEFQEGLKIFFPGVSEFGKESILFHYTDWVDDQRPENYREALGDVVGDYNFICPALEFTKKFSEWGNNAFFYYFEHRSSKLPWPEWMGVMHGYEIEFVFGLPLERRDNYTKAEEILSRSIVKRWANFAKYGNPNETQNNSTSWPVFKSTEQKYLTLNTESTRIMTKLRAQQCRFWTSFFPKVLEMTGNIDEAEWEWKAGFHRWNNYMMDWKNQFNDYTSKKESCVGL
T1 sequence (P22303 whole entry): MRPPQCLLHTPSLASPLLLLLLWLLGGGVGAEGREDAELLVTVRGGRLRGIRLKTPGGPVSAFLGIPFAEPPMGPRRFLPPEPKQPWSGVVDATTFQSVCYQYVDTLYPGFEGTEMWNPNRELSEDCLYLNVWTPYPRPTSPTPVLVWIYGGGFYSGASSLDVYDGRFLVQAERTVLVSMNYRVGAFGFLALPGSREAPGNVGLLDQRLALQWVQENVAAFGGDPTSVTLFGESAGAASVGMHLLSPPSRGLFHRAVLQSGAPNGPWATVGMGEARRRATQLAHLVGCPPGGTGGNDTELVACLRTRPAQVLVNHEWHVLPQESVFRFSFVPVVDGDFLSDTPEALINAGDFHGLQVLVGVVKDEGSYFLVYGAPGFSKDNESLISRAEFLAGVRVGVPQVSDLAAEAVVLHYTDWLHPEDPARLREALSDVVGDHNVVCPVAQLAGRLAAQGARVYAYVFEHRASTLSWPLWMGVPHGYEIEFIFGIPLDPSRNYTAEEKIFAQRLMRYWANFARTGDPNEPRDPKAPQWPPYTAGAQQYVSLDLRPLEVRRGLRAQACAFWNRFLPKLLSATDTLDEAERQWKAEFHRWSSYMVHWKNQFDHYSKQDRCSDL

Compound | IC50 [1] | Activity [2] | activity at 18 h [3] | Activity [4] | inhibition [5] | inhibition [6] | inhibition at 0.5 h, 10 µM [7] | IC50 [8] | Ki [9] | activity at 0.5 h, 10 µM [10] | Ki [11]
Cc1coc2c1c(=O)oc(=O)c1c3c(ccc12)C(C)(C)CCC3 | 3310 nM | Active | 6 to 10% | 0.1 to 40% | 65% | 38% | > 70% | 7880 nM | 1.4 nM | 27% | 
Cc1cccc2c1ccc1c3c(c(=O)oc(=O)c12)[C@@H](C)CO3 | 10100 nM | Active | 9% | 18% | 66% | 61% | 99% | 7820 nM | 0.61 nM | 1% | 3.6 nM
O=C(C(=O)c1ccccc1)c1ccccc1 [BENZIL] |  |  | 85% | 98% |  |  |  |  |  | 5% | 
Cc1cccc2c1ccc1c3occ(C)c3c(=O)oc(=O)c21 | > 10000 nM |  | 54% | 4% | 47% | 32% | > 70% | > 10000 nM | 0.82 nM | 12% | 2.4 nM
C[C@H]1COc2c1c(=O)oc(=O)c1c3c(ccc21)C(C)(C)CCC3 | 3210 nM |  | 3 to 16% | 1 to 9% | 68% | 69% | > 70% | 2840 nM | 0.75 nM | 10% | 
O=S(=O)(F)Cc1ccccc1 [PHENYLMETHYLSULFONYLFLUORIDE] |  | Active |  |  |  |  |  |  |  |  | 
